Reference: ChEMBL document CHEMBL5724801, “EUbOPEN Chemogenomics Library - Multiplex” (2024)
Values joined by “and” are separate entries in the source; they are usually repeats but may differ in a detail not shown here. Equal entries are not always repeated.

Test system: U2OS
Assay: Multiplex assay against U2OS
Type: toxicity, cell-based
Settings: human
How it was run: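 Compound was added to live cells that had been stained at seeding with Hoechst33342, BioTracker Green Microtubule Cytoskeleton Dye, MitoTracker Red and Annexin V Alexa Fluor 680, and imaging followed on a CQ1 microscope at 37°C and 5% CO2. CellPathfinder machine-learning gating divided cells into Hoechst high-intensity objects or normal cells, normal cells into healthy, pyknosed or fragmented nuclei, and pyknosed cells into mitotic or apoptotic. Tubulin, mitochondrial-mass and membrane-permeability phenotypes are per cents of healthy-nucleus cells.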

[1] = 12 h, 1 µM, compound concentration 1 uM
[2] = 12 h, 10 µM, compound concentration 10 uM
[3] = 24 h, 1 µM, compound concentration 1 uM
[4] = 24 h, 10 µM, compound concentration 10 uM
[5] = 48 h, 1 µM, compound concentration 1 uM
[6] = 48 h, 10 µM, compound concentration 10 uM

## O=C1c2c(Br)c(Br)c(Br)c(Br)c2C(=O)N1c1ncc[nH]1
[1]
  Population Apoptotic (%): 34.38% and 22.22%
  Population Fragmented Nuclei (%): 2.78% and 4.62%
  Population Healthy Nuclei (%): 88.33% and 79.77%
  Population Hoechst High Intensity Objects (%): 0%
  Population Membrane Permeable-Phenotype (%): 2.52% and 6.52%
  Population Mitochondria Different-Phenotype (%): 0.94% and 6.52%
  Population Mitotic Cells (%): 65.62% and 77.78%
  Population Normal (%): 100%
  Population Pyknosed Nuclei (%): 8.89% and 15.61%
  Population Tubulin-Different-Phenotype (%): 1.26% and 0.72%
  Total Cell Count: 360 and 173
[2]
  Population Apoptotic (%): 30.95% and 44.44%
  Population Fragmented Nuclei (%): 1.83% and 1.43%
  Population Healthy Nuclei (%): 88.58% and 85.71%
  Population Hoechst High Intensity Objects (%): 0%
  Population Membrane Permeable-Phenotype (%): 0.77% and 1.67%
  Population Mitochondria Different-Phenotype (%): 0% and 5%
  Population Mitotic Cells (%): 69.05% and 55.56%
  Population Normal (%): 100%
  Population Pyknosed Nuclei (%): 9.59% and 12.86%
  Population Tubulin-Different-Phenotype (%): 0.77% and 0.83%
[3]
  Population Apoptotic (%): 47.37% and 28.12%
  Population Fragmented Nuclei (%): 1.69% and 4.85%
  Population Healthy Nuclei (%): 90.27% and 81.06%
  Population Hoechst High Intensity Objects (%): 0.21% and 0%
  Population Membrane Permeable-Phenotype (%): 1.17% and 4.35%
  Population Mitochondria Different-Phenotype (%): 0.47% and 3.8%
  Population Mitotic Cells (%): 52.63% and 71.88%
  Population Normal (%): 99.79% and 100%
  Population Pyknosed Nuclei (%): 8.03% and 14.1%
  Population Tubulin-Different-Phenotype (%): 1.41% and 1.63%
  Total Cell Count: 474 and 227
[4]
  Population Apoptotic (%): 43.1% and 37.93%
  Population Fragmented Nuclei (%): 1.95% and 1.6%
  Population Healthy Nuclei (%): 88.62% and 82.89%
  Population Hoechst High Intensity Objects (%): 0%
  Population Membrane Permeable-Phenotype (%): 0.73% and 3.87%
  Population Mitochondria Different-Phenotype (%): 0% and 3.87%
  Population Mitotic Cells (%): 56.9% and 62.07%
  Population Normal (%): 100%
  Population Pyknosed Nuclei (%): 9.43% and 15.51%
  Population Tubulin-Different-Phenotype (%): 0% and 0.65%
[5]
  Population Apoptotic (%): 46.91% and 35.59%
  Population Fragmented Nuclei (%): 2.45% and 2.79%
  Population Healthy Nuclei (%): 88.91% and 82.23%
  Population Hoechst High Intensity Objects (%): 0%
  Population Membrane Permeable-Phenotype (%): 1.56% and 1.23%
  Population Mitochondria Different-Phenotype (%): 0.24% and 3.09%
  Population Mitotic Cells (%): 53.09% and 64.41%
  Population Normal (%): 100%
  Population Pyknosed Nuclei (%): 8.64% and 14.97%
  Population Tubulin-Different-Phenotype (%): 0.84% and 0.31%
  Total Cell Count: 938 and 394
[6]
  Population Apoptotic (%): 50.54% and 55.88%
  Population Fragmented Nuclei (%): 4.81% and 1.63%
  Population Healthy Nuclei (%): 86.74% and 87.25%
  Population Hoechst High Intensity Objects (%): 0%
  Population Membrane Permeable-Phenotype (%): 0.31% and 3.37%
  Population Mitochondria Different-Phenotype (%): 0% and 1.12%
  Population Mitotic Cells (%): 49.46% and 44.12%
  Population Normal (%): 100%
  Population Pyknosed Nuclei (%): 8.45% and 11.11%
  Population Tubulin-Different-Phenotype (%): 0.31% and 1.87%

## CCOc1ccccc1C(=O)NCC1(N2CCN(CC)CC2)CCCCC1
[1]
  Population Apoptotic (%): 45.83% and 31.82%
  Population Fragmented Nuclei (%): 1.72% and 5.19%
  Population Healthy Nuclei (%): 91.38% and 78.52%
  Population Hoechst High Intensity Objects (%): 0%
  Population Membrane Permeable-Phenotype (%): 1.26% and 8.49%
  Population Mitotic Cells (%): 54.17% and 68.18%
  Population Normal (%): 100%
  Population Pyknosed Nuclei (%): 6.9% and 16.3%
  Population Tubulin-Different-Phenotype (%): 0.63% and 0.94%
  Total Cell Count: 348 and 135
[2]
  Population Apoptotic (%): 35% and 23.68%
  Population Fragmented Nuclei (%): 1.81% and 4.03%
  Population Healthy Nuclei (%): 80.05% and 70.47%
  Population Hoechst High Intensity Objects (%): 0.23% and 0%
  Population Membrane Permeable-Phenotype (%): 16.15% and 31.43%
  Population Mitotic Cells (%): 65% and 76.32%
  Population Normal (%): 99.77% and 100%
  Population Pyknosed Nuclei (%): 18.14% and 25.5%
  Population Tubulin-Different-Phenotype (%): 49.86% and 44.76%
  Total Cell Count: 442 and 149
[3]
  Population Apoptotic (%): 46.15% and 50%
  Population Fragmented Nuclei (%): 1.89% and 5.62%
  Population Healthy Nuclei (%): 87.16% and 80.62%
  Population Hoechst High Intensity Objects (%): 0%
  Population Membrane Permeable-Phenotype (%): 1.21% and 8.53%
  Population Mitochondria Different-Phenotype (%): 0% and 12.4%
  Population Mitotic Cells (%): 53.85% and 50%
  Population Normal (%): 100%
  Population Pyknosed Nuclei (%): 10.95% and 13.75%
  Population Tubulin-Different-Phenotype (%): 0.48% and 1.55%
  Total Cell Count: 475 and 160
[4]
  Population Apoptotic (%): 52.04% and 44.44%
  Population Fragmented Nuclei (%): 2.49% and 6.29%
  Population Healthy Nuclei (%): 80.07% and 65.41%
  Population Hoechst High Intensity Objects (%): 0%
  Population Membrane Permeable-Phenotype (%): 8% and 10.58%
  Population Mitotic Cells (%): 47.96% and 55.56%
  Population Normal (%): 100%
  Population Pyknosed Nuclei (%): 17.44% and 28.3%
  Population Tubulin-Different-Phenotype (%): 29.33% and 41.35%
[5]
  Population Apoptotic (%): 37.84% and 48.15%
  Population Fragmented Nuclei (%): 2.6% and 4.8%
  Population Healthy Nuclei (%): 88.67% and 71.62%
  Population Hoechst High Intensity Objects (%): 0%
  Population Membrane Permeable-Phenotype (%): 1.33% and 6.1%
  Population Mitotic Cells (%): 62.16% and 51.85%
  Population Normal (%): 100%
  Population Pyknosed Nuclei (%): 8.74% and 23.58%
  Population Tubulin-Different-Phenotype (%): 0.93% and 3.05%
[6]
  Population Apoptotic (%): 58.2% and 70.77%
  Population Fragmented Nuclei (%): 2.88% and 5.66%
  Population Healthy Nuclei (%): 83.08% and 63.68%
  Population Hoechst High Intensity Objects (%): 0.11% and 0%
  Population Mitotic Cells (%): 41.8% and 29.23%
  Population Normal (%): 99.89% and 100%
  Population Pyknosed Nuclei (%): 14.04% and 30.66%
  Population Tubulin-Different-Phenotype (%): 15.24% and 28.89%
